In brackets after ≈: the same amount, converted by molar mass.

Data on one compound can be found in ChEMBL document CHEMBL4400507, “Discovery of Novel Transient Receptor Potential Vanilloid 4 (TRPV4) Agonists as Regulators of Chondrogenic Differentiation: Identification of Quinazolin-4(3 H)-ones and in Vivo Studies on a Surgically Induced Rat Model of Osteoarthritis” (J Med Chem, 2019).

A short description of data set [1]: Protein binding in plasma (unknown origin). Format: ADME, cell-free.
Data set [2] is described as follows: Solubility of the compound in saline. Format: physicochemical.
The target of data set [3] is T1, Transient receptor potential cation channel subfamily V member 4 (Homo sapiens, UniProt Q9HBA0). In words: Agonist activity at recombinant human TRPV4 expressed in HEK293 cells assessed as increase in intracellular calcium level after 30 mins by Fura-2 AM/Pluronic F-127 probe based fluorescence assay. Format: cell-based. In outline:
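HEK293 cells transiently expressing human TRPV4 were loaded with 5 µM Fura-2 AM plus 0.2% Pluronic F-127 for 30 min at 37 °C in HEPES buffer (pH 7.4, 1.8 mM CaCl2, 0.1% BSA). They were then washed and resuspended. Intracellular Ca2+ was read by Fura-2 ratio imaging (excitation 340/380 nm, emission 510 nm).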

Data set [4] deals with Transient receptor potential cation channel subfamily V member 1 (Homo sapiens) (UniProt Q8NER1). In words: Agonist activity at human TRPV1 assessed as increase in intracellular calcium level at 10 uM relative to control. Format: cell-based.
Data set [5] addresses T1, Transient receptor potential cation channel subfamily V member 4. In words: Agonist activity at recombinant human TRPV4 expressed in […] cells by SOX9 luciferase reporter gene assay. It is filed as cell-based. In outline: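 ATDC5 cells stably carrying a SOX9 reporter gene construct and human TRPV4 (pcDNA3.1) were seeded at 2.0 × 10^4 cells/well and treated with compound. Luciferase luminescence was measured the next day.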

T1 sequence (Q9HBA0 whole entry): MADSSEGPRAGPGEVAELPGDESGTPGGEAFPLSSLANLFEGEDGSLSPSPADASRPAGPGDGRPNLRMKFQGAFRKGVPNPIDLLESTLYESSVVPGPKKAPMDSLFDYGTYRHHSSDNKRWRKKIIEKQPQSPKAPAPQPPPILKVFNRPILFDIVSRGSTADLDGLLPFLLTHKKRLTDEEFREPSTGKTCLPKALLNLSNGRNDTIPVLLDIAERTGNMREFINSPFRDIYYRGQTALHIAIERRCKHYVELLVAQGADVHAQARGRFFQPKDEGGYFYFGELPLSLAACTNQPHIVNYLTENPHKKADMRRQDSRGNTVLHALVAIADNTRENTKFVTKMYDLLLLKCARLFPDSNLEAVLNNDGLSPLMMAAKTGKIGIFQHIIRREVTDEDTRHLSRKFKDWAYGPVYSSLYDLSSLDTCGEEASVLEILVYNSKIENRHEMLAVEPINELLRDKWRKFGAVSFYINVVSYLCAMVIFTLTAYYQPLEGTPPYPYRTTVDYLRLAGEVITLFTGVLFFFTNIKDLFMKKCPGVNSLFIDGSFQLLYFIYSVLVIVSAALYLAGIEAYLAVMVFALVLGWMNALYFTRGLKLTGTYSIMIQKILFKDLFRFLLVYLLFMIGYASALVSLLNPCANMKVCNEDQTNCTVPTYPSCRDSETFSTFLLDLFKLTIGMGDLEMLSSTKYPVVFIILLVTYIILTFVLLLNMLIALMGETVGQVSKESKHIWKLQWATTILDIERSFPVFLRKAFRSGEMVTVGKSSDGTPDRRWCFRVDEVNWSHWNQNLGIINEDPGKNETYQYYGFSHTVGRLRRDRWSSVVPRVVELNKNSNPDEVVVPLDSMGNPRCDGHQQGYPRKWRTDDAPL
Sequence of Transient receptor potential cation channel subfamily V member 1 (Homo sapiens) (Q8NER1 whole entry): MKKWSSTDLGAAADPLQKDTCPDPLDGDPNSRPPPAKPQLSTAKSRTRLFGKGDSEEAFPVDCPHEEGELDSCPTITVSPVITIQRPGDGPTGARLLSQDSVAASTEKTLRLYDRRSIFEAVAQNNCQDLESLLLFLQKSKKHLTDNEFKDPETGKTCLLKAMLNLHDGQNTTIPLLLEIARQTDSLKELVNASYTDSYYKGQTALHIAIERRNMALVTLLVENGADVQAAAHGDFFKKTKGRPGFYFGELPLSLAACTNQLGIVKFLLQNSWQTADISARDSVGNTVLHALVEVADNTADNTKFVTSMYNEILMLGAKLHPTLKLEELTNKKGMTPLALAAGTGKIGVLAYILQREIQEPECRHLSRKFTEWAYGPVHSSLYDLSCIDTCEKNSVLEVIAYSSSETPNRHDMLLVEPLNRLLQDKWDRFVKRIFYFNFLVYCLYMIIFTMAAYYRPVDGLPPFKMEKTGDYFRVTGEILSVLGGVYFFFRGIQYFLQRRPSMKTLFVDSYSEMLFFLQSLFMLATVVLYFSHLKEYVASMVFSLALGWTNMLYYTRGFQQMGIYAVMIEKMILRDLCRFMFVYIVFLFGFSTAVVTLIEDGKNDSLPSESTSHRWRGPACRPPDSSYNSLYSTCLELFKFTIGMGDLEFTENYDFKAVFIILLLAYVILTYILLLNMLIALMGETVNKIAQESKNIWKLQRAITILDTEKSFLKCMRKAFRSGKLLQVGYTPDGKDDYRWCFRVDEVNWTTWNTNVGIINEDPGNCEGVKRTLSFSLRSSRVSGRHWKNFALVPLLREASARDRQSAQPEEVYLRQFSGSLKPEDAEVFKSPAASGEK

Regarding `CN1CCN(c2nc3c(F)cccc3c(=O)n2-c2ccc(OC3CCOCC3)cc2)CC1`, the fraction unbound in data set [1] was 0.297. The compound also showed a solubility in data set [2] of 1110 µg/mL (≈ 2520 µM). In addition, in data set [3], the EC50 came out at 0.87 µM. In addition, the Activity in data set [4] was 8.7%. The ECmax in data set [5] was determined as 2500 nM.

As a reminder, the fraction unbound is the share of the substance not bound to proteins or other matrix. The low end stands for little free substance, the high end for much free substance. In general, solubility refers to the concentration that dissolves in the medium under given conditions. A higher solubility goes with much dissolved substance. Usually EC50 stands for the concentration giving half of the maximal effect.
